According to ChEMBL document CHEMBL1127690, “Antiinflammatory 4,5-diarylpyrroles: synthesis and QSAR” (J Med Chem, 1994):
Blank lines part the entries; values can stand above or below the compound they belong to.

Assays:
Rattus norvegicus [1] = organism: Rattus norvegicus; assay: Antiinflammatory activity against adjuvant induced arthritis in male charles river rats; format: functional
[2] = TD50/ED50 value of the compound; format: functional
Outline: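 Ratio of the GI lesion TD50 to the established adjuvant arthritis paw ED50, both measured orally in rats.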

[3] = Gastrointestinal safety of a compound relative to indomethacin and piroxicam; format: ADME
Outline: (§1)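 Male Sprague-Dawley rats (~165 g) received a single oral dose of drug or vehicle. Stomach and small intestine were examined for mucosal lesions under a 10× dissecting microscope in coded, randomized order. Any single lesion counted as positive. TD50 was calculated by the moving-average method.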

[4] = Maximum blood level reached at dose of 10.6 uM/kg orally; format: ADME, organism-based; set-up: dose 10.6 uM/kg, route oral; details: in vivo, po
[5] = Maximum blood level reached after an dose of 10.6 uM/kg intravenously; format: ADME, organism-based; set-up: dose 10.6 uM/kg, route intravenous; details: in vivo, iv
[6] = Volume of distribution at dose of 10.6 uM/kg intravenously; format: ADME, organism-based; details: in vivo, iv
[7] = Elimination half life at dose of 10.6 uM/kg orally; format: ADME, organism-based; details: in vivo, po
Rattus norvegicus [8] = assay: Safety assessment in adjuvant induced arthritis rat model (AA),po; format: functional
[9] = Elimination half life at dose of 10.6 uM/kg intravenously; format: ADME, organism-based; details: in vivo, iv
Rattus norvegicus [10] = assay: Safety assessment in adjuvant induced arthritis rat model (AA),day 18,po; format: functional; details: 432 h
Mus musculus = organism: Mus musculus; assay: Effective dose of compound against analgesia was determined by phenylquinone writhing assay
Rattus norvegicus [11] = organism: Rattus norvegicus; assay: Activity in the nonestablished adjuvant-induced arthritis model; format: functional
Rattus norvegicus [12] = organism: Rattus norvegicus; assay: Maximum tolerated dose for 12 days in long evans rats; format: functional
[13] = Ratio (12-day no effect/AA ED50) of the compound; format: functional
Outline: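 Maximum no-effect dose from the 12-day study divided by the adjuvant arthritis ED50. […] Read-outs were mortality, pharmacologic or toxic signs, body and organ weights and gross necropsy.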

Rattus norvegicus [14] = assay: Safety assessment in car paw assay, po; format: functional
[15] = Gastrointestinal safety of a compound relative to indomethacin and piroxicam in rats; format: ADME, organism-based; details: rat, in vivo; outline: as §1
Rattus norvegicus [16] = organism: Rattus norvegicus; assay: Compound was evaluated for 12 day tolerance in long evans rats; format: functional
[17] = Elimination half life at a dose of 12.7 uM/kg, po; format: ADME, organism-based; details: in vivo
[18] = Elimination half life at a dose of 6.3 uM/kg iv; format: ADME, organism-based; details: in vivo
[19] = Cmax value at a dose of 6.3 uM/kg, iv; format: ADME, organism-based; set-up: dose 6.3 uM/kg, route intravenous; details: in vivo
[20] = Volume of distribution at a dose of 6.3 uM/kg, iv; format: ADME, organism-based; details: in vivo
[21] = Cmax value at a dose of 12.7 uM/kg, po; format: ADME, organism-based; set-up: dose 12.7 uM/kg, route oral; details: in vivo

SMILES: CS(=O)(=O)c1ccc(-c2[nH]c(F)c(F)c2-c2ccc(F)cc2)cc1
- ED50 (Rattus norvegicus [1]): 0.31 mg/kg

- Cmax [4]: 1.5 uM l-1
- Cmax [5]: 2.8 uM l-1
- Vd [6]: 4.3 L/kg
- half-life [7]: 47.5 h
- half-life [9]: 29.3 h
SMILES: CS(=O)(=O)c1ccc(-c2[nH]c(Br)c(Br)c2-c2ccc(F)cc2)cc1
- TD50/ED50 [2]: > 113
- ED50 (Rattus norvegicus [1]): 1.94 mg/kg
- TD50 [3]: > 211 µmol/kg
- ED50 (Rattus norvegicus [8]; read-out: ED50): 4.1 µmol/kg

SMILES: CSc1cc(-c2ccc(F)cc2)c(-c2ccc(S(C)(=O)=O)cc2)[nH]1
- ED50 (Rattus norvegicus [10]): 69.2 µM/kg
- TD50/ED50 [2]: > 83
- ED50 (Mus musculus): 46.3 mg/kg
- ED50 (Rattus norvegicus [1]): 1.8 mg/kg
- ED50 (Rattus norvegicus [11]): 25 mg/kg
- Max tolerated dose (Rattus norvegicus [12]): >199 µM/kg
- Ratio [13]: > 30
- ED30 (Rattus norvegicus [14]): >276 µM/kg
- TD50 [15]: > 414 µmol/kg
- ED50 (Rattus norvegicus [8]): 4.98 µM/kg
- no-effect dose (Rattus norvegicus [16]): >99 µM/kg

SMILES: CC(C)(C)OC(=O)n1c(Br)cc(-c2ccc(F)cc2)c1-c1ccc(S(C)(=O)=O)cc1
- ED50 (Rattus norvegicus [1]): 31 mg/kg

SMILES: Cc1ccc(S(=O)(=O)n2c(Br)cc(-c3ccc(F)cc3)c2-c2ccc(S(C)(=O)=O)cc2)cc1
- ED50 (Rattus norvegicus [1]): > 9 mg/kg

SMILES: CS(=O)(=O)c1ccc(-c2[nH]c(F)cc2-c2ccc(F)cc2)cc1
- ED50 (Rattus norvegicus [1]): 0.31 mg/kg

SMILES: CS(=O)(=O)c1ccc(-c2[nH]ccc2-c2ccc(F)cc2)cc1
- ED50 (Rattus norvegicus [1]): > 100 mg/kg

SMILES: CS(=O)(=O)c1ccc(-c2[nH]c(I)cc2-c2ccc(F)cc2)cc1
- ED50 (Rattus norvegicus [1]): 22 mg/kg

SMILES: CS(=O)(=O)c1ccc(-c2[nH]c(C(=O)C(F)(F)F)cc2-c2ccc(F)cc2)cc1
- ED50 (Rattus norvegicus [1]): 19.4 mg/kg

SMILES: CC(=O)n1c(Br)cc(-c2ccc(F)cc2)c1-c1ccc(S(C)(=O)=O)cc1
- ED50 (Rattus norvegicus [1]): 36.2 mg/kg

SMILES: CS(=O)(=O)c1ccc(-c2[nH]c(Cl)c(Cl)c2-c2ccc(F)cc2)cc1
- ED50 (Rattus norvegicus [1]): 1.5 mg/kg

SMILES: CS(=O)(=O)c1ccc(-c2[nH]c(Br)c(Cl)c2-c2ccc(F)cc2)cc1
- ED50 (Rattus norvegicus [1]): 4.28 mg/kg

SMILES: CS(=O)(=O)c1ccc(-c2[nH]c(Br)cc2-c2ccc(F)cc2)cc1
- half-life [17]: 9.9 h
- half-life [18]: 10.2 h
- ED50 (Rattus norvegicus [10]; read-out: ED50): 22.7 µmol/kg
- TD50/ED50 [2]: 36
- Cmax [19]: 2 uM l-1
- ED50 (Rattus norvegicus [1]): 1.05 mg/kg
- TD50 [3]: 95.9 µmol/kg
- Vd [20]: 3.5 L/kg
- Cmax [21]: 3 uM l-1
- Ratio [13]: > 43
- ED50 (Rattus norvegicus [8]; read-out: ED50): 2.55 µmol/kg
- no-effect dose (Rattus norvegicus [16]): >46 µM/kg

SMILES: COc1ccc2c(c1)c(CC(=O)O)c(C)n2C(=O)c1ccc(Cl)cc1 [INDOMETHACIN]
- ED50 (Rattus norvegicus [1]): 0.3 mg/kg
